From ChEMBL document CHEMBL4261549 (Medchemcomm, 2017)
Activity calls are given as the source filed them. The rule behind the calls is not given here.

What was measured:
PC-3 [1] = test: Antiproliferative activity against human PC3 cells after 48 hrs by MTT assay; format: functional, cell-based; settings: PC-3, 48 h
Summary of the method: (§1)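 MTT dye-uptake viability assay; cells seeded at 2.5 × 10^3 per well, grown in RPMI 1640/DMEM with 10% FBS and penicillin/streptomycin at 37 °C, 5% CO2. Exposure to compounds for 48 h over 100 nM to 100 μM. IC50 versus untreated control, given as mean ± SD of three independent experiments.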

HCT-116 = test: Antiproliferative activity against human HCT116 cells after 48 hrs by MTT assay; format: functional, cell-based; settings: HCT-116, 48 h; summary of the method: as §1
MCF7 = test: Antiproliferative activity against human MCF7 cells after 48 hrs by MTT assay; format: functional, cell-based; settings: MCF7, 48 h; summary of the method: as §1
BPH-1 = test: Antiproliferative activity against human BPH1 cells after 48 hrs by MTT assay; format: cell-based; settings: BPH-1, 48 h
PC-3 [2] = test: Antimigratory activity against human PC3 cells assessed as reduction in wound closure after 48 hrs by inverted microscopic assay; format: functional, cell-based; settings: in the assay text read “24 hrs” for “48 hrs”
Summary of the method: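 Scratch assay. PC-3 cells (5 × 10^5 per well) grown 24 h to a confluent monolayer, then serum-starved 24 h. Monolayer scratched with a pipette tip and washed, then treated in 1.0% serum medium with graded concentrations or DMSO for 24 h. Photographed at 20×. % wound closure = [1 – (area t1/area t0) × 100%].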

PC-3 [3] = test: Inhibition of VEGF-induced cell scattering in human PC3 cells at 2.5 to 4.5 uM after 24 to 48 hrs by inverted microscopic assay; format: functional, cell-based
Summary of the method: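 PC-3 cells seeded at 1000 per well and grown 3–4 days into discrete colonies. Stimulated with VEGF in growth medium with graded concentrations. After overnight (24 h) incubation, individual colonies observed by bright-field/inverted microscopy and photographed. Representative of three experiments.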

PC-3 [4] = test: Anti-invasive activity against human PC3 cells after 48 hrs by Boyden chamber assay; format: functional, cell-based
Summary of the method: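 Matrigel (Boyden chamber) invasion kit used per manufacturer. PC-3 cells (1.2 × 10^6 per well) treated with graded concentrations or DMSO vehicle. Invaded cells counted per field and imaged at 20× magnification. Three independent experiments.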

PC-3 [5] = test: Inhibition of colony formation in human PC3 cells at 2.5 to 4.5 uM after 5 days by crystal violet staining based inverted microscopic assay; format: functional, cell-based
Summary of the method: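 Clonogenic assay. PC-3 cells (1 × 10^3 per well) plated, medium replaced after 24 h, then exposed to graded concentrations or DMSO vehicle for 5 days. Colonies stained with crystal violet, counted randomly and imaged at 20×. Three independent experiments.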

PC-3 [6] = test: Induction of mitochondrial membrane potential loss in human PC3 cells after 24 hrs by JC1 staining based fluorescence microscopic method; format: functional, cell-based
Summary of the method: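 Treated PC-3 cells (1 × 10^6 per well) washed with cold PBS and stained with JC-1 at 1 μM final for 30 min at 37 °C. Aggregates and monomers assessed by fluorescence microscopy.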

PC-3 [7] = test: Induction of apoptosis in human PC3 cells assessed as caspase-3/7 activation by caspase3/7-Glo assay; format: functional, cell-based
Summary of the method: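 Cells seeded at 5 × 10^3 per well in 96-well plates for 24 h, then treated. Caspase-3/7 Glo reagent/substrate mix added for 25 min, and luminescence read.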

Homo sapiens [8] = species on record: Homo sapiens; test: Inhibition of PI3K/Akt signaling in human PC3 cells assessed as downregulation of NF-kB expression after 24 hrs by Western blot method; format: cell-based
Summary of the method: (§2)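 PC-3 cells exposed to indicated concentrations or DMSO, then lysed. Equal protein amounts analysed by western blotting, with β-actin as loading control. Representative of three independent experiments.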

[9] = biological target: RAC-alpha serine/threonine-protein kinase (Homo sapiens) (UniProt P31749); test: Inhibition of AKT phosphorylation in human PC3 cells at 2.5 to 4.5 uM after 24 hrs by Western blot method; format: cell-based; summary of the method: as §2
PC-3 [10] = test: Effect on total AKT protein expression in human PC3 cells at 2.5 to 4.5 uM after 24 hrs by Western blot method; format: ADME, cell-based; settings: pc-3, 24 h; summary of the method: as §2
[11] = biological target: Serine/threonine-protein kinase mTOR (Homo sapiens) (UniProt P42345); test: Inhibition of mTOR phosphorylation in human PC3 cells at 2.5 to 4.5 uM after 24 hrs by Western blot method; format: cell-based; summary of the method: as §2
[12] = biological target: Serine/threonine-protein kinase mTOR (Homo sapiens) (UniProt P42345); test: Inhibition of mTOR signaling in human PC3 cells assessed as reduction in S6K protein expression at 2.5 to 4.5 uM after 24 hrs by Western blot method; format: cell-based; summary of the method: as §2
PC-3 [13] = test: Effect on total mTOR protein expression in human PC3 cells at 2.5 to 4.5 uM after 24 hrs by Western blot method; format: ADME, cell-based; settings: pc-3, 24 h; summary of the method: as §2
PC-3 [14] = test: Anti-invasive activity against human PC3 cells assessed as increase in TIMP1 protein expression after 24 hrs by Western blot method; format: functional, cell-based; summary of the method: as §2
Homo sapiens [15] = species on record: Homo sapiens; test: Inhibition of PI3K/Akt in human PC3 cells assessed as reduction in NF-kB dependant MMP2 activation after 48 hrs by gelatin zymographic method; format: cell-based
Summary of the method: (§3)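 Gelatin zymography. Subconfluent (70–80%) PC-3 cells in fresh medium incubated 48 h with increasing concentrations. Equal protein from conditioned media run on 7.5% SDS-PAGE containing 0.1% gelatin, 100 V, 3 h, 4 °C. Gels washed in 2% Triton X-100, incubated overnight at 37 °C in Tris-HCl pH 8.0/10 mM CaCl2 buffer, then Coomassie stained. BSA as loading control.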

Homo sapiens [16] = species on record: Homo sapiens; test: Inhibition of PI3K/Akt in human PC3 cells assessed as reduction in NF-kB dependant MMP9 activation after 48 hrs by gelatin zymographic method; format: cell-based; summary of the method: as §3
Homo sapiens [17] = species on record: Homo sapiens; test: Inhibition of PI3K/Akt in human PC3 cells assessed as downregulation of NF-kB dependant MMP2 protein expression at 2.5 to 4.5 uM after 24 hrs by Western blot method; format: cell-based; summary of the method: as §2
PC-3 [18] = test: Inhibition of PI3K/Akt in human PC3 cells assessed as downregulation of NF-kB dependant MMP9 protein expression at 2.5 to 4.5 uM after 24 hrs by Western blot method; format: functional, cell-based; summary of the method: as §2
PC-3 [19] = test: Antimetastatic activity against human PC3 cells assessed as increase in E-cadherin protein expression at 2.5 to 4.5 uM after 24 hrs by Western blot method; format: functional, cell-based; summary of the method: as §2
PC-3 [20] = test: Antimetastatic activity against human PC3 cells assessed as decrease in vimentin protein expression at 2.5 to 4.5 uM after 24 hrs by Western blot method; format: functional, cell-based; summary of the method: as §2

Chain of RAC-alpha serine/threonine-protein kinase (Homo sapiens) (P31749 whole entry): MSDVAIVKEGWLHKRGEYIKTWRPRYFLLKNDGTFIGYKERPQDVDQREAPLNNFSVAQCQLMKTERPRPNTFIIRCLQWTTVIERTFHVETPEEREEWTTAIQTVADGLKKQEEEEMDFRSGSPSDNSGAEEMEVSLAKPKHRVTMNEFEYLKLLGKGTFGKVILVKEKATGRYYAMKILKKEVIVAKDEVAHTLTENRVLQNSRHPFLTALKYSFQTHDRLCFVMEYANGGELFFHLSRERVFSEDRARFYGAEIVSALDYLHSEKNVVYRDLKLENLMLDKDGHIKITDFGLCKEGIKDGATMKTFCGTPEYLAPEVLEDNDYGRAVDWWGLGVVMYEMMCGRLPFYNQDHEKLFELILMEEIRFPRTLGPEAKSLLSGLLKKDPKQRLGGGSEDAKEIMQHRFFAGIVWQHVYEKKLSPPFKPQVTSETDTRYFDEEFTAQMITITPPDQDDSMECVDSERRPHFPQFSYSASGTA

Structure (SMILES)	IC50 (PC-3 [1])	IC50 (HCT-116)	IC50 (MCF7)	other results
COc1cc(/C=C/C(C)=O)ccc1OCc1cn(-c2ccc([N+](=O)[O-])cc2)nn1	46.7 µM	96.3 µM	> 100 µM	–
COc1cc(/C=C/C(C)=O)ccc1OCc1cn(-c2ccccc2)nn1	78.6 µM	67.3 µM	> 100 µM	–
COc1cccc(-n2cc(COc3ccc(/C=C/C(C)=O)cc3OC)nn2)c1	31.6 µM	29.6 µM	1.8 µM	–
CCOC(=O)c1ccc(-n2cc(COc3ccc(/C=C/C(C)=O)cc3OC)nn2)cc1	59.2 µM	78.9 µM	> 100 µM	–
COc1cc(/C=C/C(C)=O)ccc1OCc1cn(-c2ccccc2O)nn1	59.2 µM	76.4 µM	> 100 µM	–
C#CCOc1ccc(/C=C/C(C)=O)cc1OC	40.2 µM	49.7 µM	65.4 µM	–
COc1cc(/C=C/C(C)=O)ccc1OCc1cn(-c2cc(F)cc(Br)c2)nn1	56.9 µM	45.4 µM	65.5 µM	–
COc1cc(/C=C/C(C)=O)ccc1OCc1cn(-c2ccc(C(F)(F)F)c(C(F)(F)F)c2)nn1	67.2 µM	57.8 µM	87.4 µM	–
COc1cc(/C=C/C(C)=O)ccc1OCc1cn(-c2ccccc2CO)nn1	50.3 µM	> 100 µM	65.8 µM	–
COc1cc(/C=C/C(C)=O)ccc1OCc1cn(-c2ccccc2Cl)nn1	48 µM	39 µM	2.19 µM	–
COc1cc(/C=C/C(C)=O)ccc1OCc1cn(-c2c(F)cccc2F)nn1	24.2 µM	37.7 µM	2.03 µM	–
COc1cc(/C=C/C(C)=O)ccc1OCc1cn(-c2ccc(-c3ccccc3)cc2)nn1	56.8 µM	65.2 µM	65.4 µM	–
COc1cc(/C=C/C(C)=O)ccc1OCc1cn(-c2ccccc2OC)nn1	2.04 µM	25.7 µM	29.1 µM	–
COc1ccc(-n2cc(COc3ccc(/C=C/C(C)=O)cc3OC)nn2)cc1	2.01 µM	21.3 µM	33.7 µM	–
COc1cc(/C=C/C(C)=O)ccc1OCc1cn(-c2c(Cl)cccc2Cl)nn1	3.07 µM	2 µM	26.6 µM	IC50 (BPH-1): > 100 µM; Activity (PC-3 [2]): Dose-dependent effect; inhibition (PC-3 [3]): Active; Activity (PC-3 [4]): Dose-dependent effect; inhibition (PC-3 [5]): Active; Activity (PC-3 [6]): Dose-dependent effect; Activity (PC-3 [7]): Active; inhibition (Homo sapiens [8]): Dose-dependent effect; inhibition [9]: Active; Activity (PC-3 [10]): Non-Toxic; inhibition [11]: Active; inhibition [12]: Active; Activity (PC-3 [13]): Non-Toxic; Activity (PC-3 [14]): Dose-dependent effect; inhibition (Homo sapiens [15]): Dose-dependent effect; inhibition (Homo sapiens [16]): Dose-dependent effect; inhibition (Homo sapiens [17]): Active; inhibition (PC-3 [18]): Active; Activity (PC-3 [19]): Active; Activity (PC-3 [20]): Active
COc1cc(/C=C/C(C)=O)ccc1O [DEHYDROZINGERONE]	43.2 µM	34.8 µM	54.6 µM	–
COc1cc(/C=C/C(C)=O)ccc1OCc1cn(-c2ccc(/N=N/c3ccccc3)cc2)nn1	42.1 µM	> 100 µM	75.9 µM	–
COc1cc(/C=C/C(C)=O)ccc1OCc1cn(-c2ccc(NC(=O)c3ccccc3)cc2)nn1	76.8 µM	> 100 µM	86.7 µM	–
COc1cc(/C=C/C(C)=O)ccc1OCc1cn(-c2ccc(C=O)cc2)nn1	80.7 µM	76.2 µM	86.4 µM	–
COc1cc(/C=C/C(C)=O)ccc1OCc1cn(-c2ccc(C)cc2)nn1	58.1 µM	76.6 µM	> 100 µM	–
